This passage reports IC50 and inhibition results from ChEMBL document CHEMBL1127084, “Synthesis and structure-activity studies of a series of [(hydroxybenzyl)amino]salicylates as inhibitors of EGF receptor-associated tyrosine kinase activity” (J Med Chem, 1993).

The nature of experiment [1]: Inhibition of tyrosine kinase activity in ER 22 membrane fraction by competition with the RRSrc peptide using [32P]-gamma ATP as radioligand. Type of experiment: cell membranes. Summed up: (§1)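 Enzyme source was membrane fractions of ER 22 cells (CCL 39 cells transfected with EGF receptor). Inhibitors were added at various concentrations and phosphorylation of the peptide was measured.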

Experiment [2] has as its target Epidermal growth factor receptor (Homo sapiens) (UniProt P00533). To be noted: ER22; 20 uM.
Experiment [3] can be described thus: Inhibition of ER22 EGF-receptor expressing cell membrane tyrosine kinase activity. The method in brief: as §1
The nature of experiment [4]: Inhibition of ER22 EGF-receptor expressing cell membrane tyrosine kinase activity at 100 uM.
The target of experiment [5] is Epidermal growth factor receptor (Homo sapiens) (UniProt P00533). The note with it: ER22; 10 uM.

Bounds are passed on as bounds.

Epidermal growth factor receptor (Homo sapiens), sequence (P00533 whole entry): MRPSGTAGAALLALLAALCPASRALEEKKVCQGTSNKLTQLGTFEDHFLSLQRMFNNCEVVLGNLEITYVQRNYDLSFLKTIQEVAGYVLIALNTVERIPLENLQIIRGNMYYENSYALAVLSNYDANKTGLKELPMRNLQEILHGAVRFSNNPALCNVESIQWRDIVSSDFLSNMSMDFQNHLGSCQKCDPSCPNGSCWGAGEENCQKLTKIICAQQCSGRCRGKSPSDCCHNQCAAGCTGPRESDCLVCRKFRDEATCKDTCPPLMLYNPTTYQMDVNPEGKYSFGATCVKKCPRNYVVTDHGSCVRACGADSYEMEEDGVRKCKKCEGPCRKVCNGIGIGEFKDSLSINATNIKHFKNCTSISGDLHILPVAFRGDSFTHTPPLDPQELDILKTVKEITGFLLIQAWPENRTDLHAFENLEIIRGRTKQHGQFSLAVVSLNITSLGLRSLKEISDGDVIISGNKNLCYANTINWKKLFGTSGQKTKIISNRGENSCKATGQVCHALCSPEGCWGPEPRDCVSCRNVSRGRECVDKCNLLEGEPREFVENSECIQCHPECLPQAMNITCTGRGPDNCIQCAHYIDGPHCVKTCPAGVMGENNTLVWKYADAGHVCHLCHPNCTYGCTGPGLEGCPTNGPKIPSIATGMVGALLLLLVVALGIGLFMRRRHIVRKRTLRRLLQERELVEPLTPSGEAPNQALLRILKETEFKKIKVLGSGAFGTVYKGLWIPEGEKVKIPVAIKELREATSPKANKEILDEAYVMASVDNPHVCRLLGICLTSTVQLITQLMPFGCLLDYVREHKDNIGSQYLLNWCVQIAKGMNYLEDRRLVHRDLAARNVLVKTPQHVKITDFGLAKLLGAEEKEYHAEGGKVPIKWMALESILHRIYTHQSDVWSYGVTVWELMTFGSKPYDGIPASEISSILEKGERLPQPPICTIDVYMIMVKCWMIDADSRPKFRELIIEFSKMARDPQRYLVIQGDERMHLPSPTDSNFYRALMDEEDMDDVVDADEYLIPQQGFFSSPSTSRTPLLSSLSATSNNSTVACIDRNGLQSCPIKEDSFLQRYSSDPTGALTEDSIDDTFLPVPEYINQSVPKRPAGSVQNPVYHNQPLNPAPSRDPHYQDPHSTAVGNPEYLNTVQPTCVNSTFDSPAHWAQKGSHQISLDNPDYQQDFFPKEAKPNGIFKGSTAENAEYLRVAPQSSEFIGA

A word on the IC50: it is the concentration that gives 50% inhibition. The low end stands for greater potency in that assay, the high end for weaker potency in that assay. One may read the inhibition as the share of the control response that was lost under treatment. As for `COC(=O)c1cc(/N=C/c2ccc(O)c(O)c2)ccc1O`, the IC50 in experiment [1] is 10 µM. In experiment [2], the inhibition came to 37%.

Take `COC(=O)c1cc(NCc2cc(O)ccc2O)ccc1OC`: the IC50 in experiment [1] is 5 µM.

The compound `COC(=O)c1cc(/N=C/c2ccccc2O)ccc1O` yielded an IC50 in experiment [1] of over 100 µM.

Compound `COC(=O)c1cc(/N=C/c2cccc(O)c2)ccc1O` returned an IC50 in experiment [1] of over 100 µM. This compound also showed an inhibition in experiment [2] of 20%.

Regarding `COC(=O)c1cc(NCc2ccccc2O)ccc1O`, the concentration for half-maximal inhibition (IC50) in experiment [1] is 45 µM.

Turning to `COC(=O)c1cc(/N=C/c2ccc(O)cc2O)ccc1O`, the IC50 in experiment [1] is over 100 µM. In experiment [2], the inhibition came to 65%.

For `COC(=O)c1ccc(/N=C/c2cc(O)ccc2O)cc1O`, the IC50 in experiment [1] is over 10 µM.

`O=C(O)c1cc(NCc2ccccc2O)ccc1O` yielded an IC50 in experiment [1] of 25 µM.

Compound `COC(=O)c1cccc(NCc2cc(O)ccc2O)c1` had an IC50 in experiment [1] of 1.6 µM.

As for `COC(=O)c1cc(/N=C/c2ccc(O)cc2)ccc1O`, in experiment [1], the concentration for half-maximal inhibition (IC50) is over 10 µM.

In experiment [3], `COC(=O)c1cc(NCc2ccc(O)cc2)ccc1O` had an IC50 of over 10 µM.

In the case of `COC(=O)c1cc(NCc2cccc(O)c2)ccc1O`, the inhibition in experiment [4] was found to be 37%.

`O=C(O)c1cc(/N=C/c2cc(O)ccc2O)ccc1O`: the IC50 in experiment [1] was determined as 5 µM.

In the case of `O=C(O)c1cc(/N=C/c2ccccc2O)ccc1O`, the IC50 in experiment [1] was over 100 µM.

In the case of `COC(=O)c1cc(NCc2cc(O)ccc2O)ccc1O`, the IC50 in experiment [1] is 0.6 µM.

Consider `O=C(O)c1cccc(NCc2cc(O)ccc2O)c1`, for which the IC50 in experiment [1] stood at 2.4 µM.

For the compound `COC(=O)c1ccc(NCc2cc(O)ccc2O)cc1O`, the IC50 in experiment [1] was 0.2 µM.

Regarding `COC(=O)c1cc(/N=C/c2cc(OC)ccc2OC)ccc1O`, the IC50 in experiment [1] was over 10 µM. Besides, in experiment [5], the inhibition amounted to 14%.

Regarding `COC(=O)c1cc(/N=C/c2cc(O)ccc2O)ccc1OC`, the IC50 in experiment [1] is over 100 µM.

Regarding `COC(=O)c1cc(/N=C/c2cc(O)ccc2O)ccc1O`, in experiment [1], the IC50 worked out at 100 µM.

On to `O=C(O)c1cccc(/N=C/c2cc(O)ccc2O)c1`, for which the IC50 in experiment [1] is over 10 µM.

In turn, `COC(=O)c1cc(NCc2cc(OC)ccc2OC)ccc1O` gave a concentration for half-maximal inhibition (IC50) in experiment [1] of over 100 µM. The inhibition in experiment [2] worked out at 18%.
